Hits are enriched below; roughly 9.6% of the tested compounds scored in any of these assays.
MT stabilizer = stabilizes microtubules in HeLa cells; % tubulin-high responders, % at 10 µM; 200,000 tested, 0.83% active; HeLa tubulin immunostaining HCS, 24 h; share of cells brighter than vehicle mean+2SD;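 active = plate Z-score above 3 for both tubulin-high and condensed-nucleus cell shares, with cell loss under 80%, at 10 µM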;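 note: anti alpha tubulin signal scored within the nucleus-defined area of each cell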
APP transl inh = APP translation inhibition. SH-SY5Y APP 5'UTR-luciferase reporter, luminescence. inhibition, % at 2 µM. 190,000 tested, 0.82% active. AID 1285;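 active = inhibition above a set limit, derived from the sample mean plus 3 SD, cut at about 45% in these data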
Ba/F3 V617F tox = loss of viability in JAK2V617F-driven Ba/F3 cells | AID 1446 | inhibition, % at 5.6 µM | 220,000 tested, 1.1% active | Ba/F3 EpoR-JAK2V617F viability, ATP luminescence;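 active = inhibition above the campaign mean plus 3 SD over all tested compounds, cut at about 24% in these data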;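 note: cytokine-independent growth of Ba/F3 cells driven by EpoR plus mutant JAK2; 0% = DMSO-treated cells and 100% = JAK inhibitor I control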
BaF3 tox = parental Ba/F3 viability inhibition as JAK2V617F counter-screen; inhibition, % at 5.6 µM; CellTiter-Glo ATP luminescence; 220,000 tested, 1.1% active; AID 1486;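 active = inhibition above a per-campaign cutoff, the mean inhibition of all tested compounds plus 3 SD, cut at about 27% in these data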;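 note: 0% = DMSO wells and 100% = JAK Inhibitor I control wells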
L major viab = reduces viability of Leishmania major promastigotes | resazurin fluorescence viability | 200,000 tested, 9% active | inhibition, % at 10 µM; in the data active = inhibition above about 50%;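 note: promastigotes grown with compound for 44 hours at 28 °C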
b-catenin transl = alters nuclear translocation of beta-catenin in HeLa cells; immunofluorescence imaging; nuclear translocation activity, % at 5 µM; 190,000 tested, 0.3% active; AID 1665;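 active = nuclear translocation activity above 50% at 5 µM, with a well cell count of 50 or more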;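 note: per-cell ratio of nuclear to cytoplasmic median beta-catenin stain intensity; plate controls were DMSO negative control for no effect and GSK-3 inhibitor IX positive control for full effect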
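Read-out: Nuclear/cytoplasmic beta-catenin signal ratio, % activation | Assay system: Human HeLa cell line | Times: 24 h compound exposure at 37°C, 5% CO2 | Signal: Fluorescence imaging of beta-catenin antibody stain plus DAPI | Dosing: 5 µM primary, 0.02–20 µM confirmation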
BaF3 tox 2 = counter-screen for JAK2V617F inhibitors: parental Ba/F3 viability inhibitors; shares compounds with Ba/F3 V617F tox; CellTiter-Glo luminescence; cells kept alive by added IL-3; 580 tested, 31% active; inhibition, % at 5.6 µM; AID 1520;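 active = cell growth inhibition above the hit limit set in the earlier mutant JAK2 cell screen, cut at about 27% in these data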;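 note: plate controls were DMSO-treated cells for no effect and JAK Inhibitor I control wells for full effect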
JAK2V617F confrm = Ba/F3 EpoR-JAK2V617F viability loss, confirmation | shares compounds with Ba/F3 V617F tox | 580 tested, 66% active | inhibition, % at 5.6 µM | CellTiter-Glo luminescence;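 active = mean inhibition above the hit cutoff derived in the earlier primary screen, cut at about 25% in these data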;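 note: 0% = DMSO-treated cells and 100% = JAK inhibitor I control wells; higher means lower luminescence from reduced cell ATP and viability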
* marks the source's active call; other numbers are inactive results; / = no result shown.

SMILES	MT stabilizer	APP transl inh	Ba/F3 V617F tox	BaF3 tox	L major viab	b-catenin transl	BaF3 tox 2	JAK2V617F confrm
Nc1nc(CCl)nc(N(c2ccccc2)c2ccccc2)n1	/	/	97*	1	/	0	4	99*
O=C(C1=C[C@@H](C2CC2)C[C@@H](OCc2ccc(CO)cc2)O1)N1CCN(Cc2ccc3c(c2)OCO3)CC1	4	3	3	-2	21	1	/	/
O=C(Nc1ccc(NC(=S)NC(=O)C(c2ccccc2)c2ccccc2)cc1)c1ccccc1	40*	1	28*	8	98*	/	29*	64*
CN(C)CCCN(Cc1ccccc1)C(=S)Nc1ccc(SC(F)F)cc1	2	7	36*	18	100*	1	25	45*
Cc1[nH]c(=O)c(C(=O)/C=C/c2ccccc2F)c2c1CCCC2	23	7	50*	17	100*	3	18	96*
CNC(=S)NC12CC3CC(CC(C3)C1)C2	2	11	-1	4	10	0	/	/
O=C(CCOc1ccccc1)N1CCN(c2ccc(O)cc2)CC1	/	/	25*	6	/	-1	5	14
O=[N+]([O-])c1cnc(Sc2ccncn2)s1	/	/	73*	-7	/	2	29*	96*
O=C1C(Cl)=C(N2CCOCC2)C(=O)N1CCc1ccccc1	1	-51	-2	2	-2	0	/	/
Cn1c(SCc2ccc(C#N)cc2Cl)nc2ccccc21	5	-187	8	11	14	-5	/	/
O=[N+]([O-])c1cc(Oc2cccnc2)cc([N+](=O)[O-])c1	2	11	-4	-3	39	/	/	/
CNCCCCOc1ccccc1-c1ccccc1	4	-5	-2	5	39	-2	/	/
Cc1ccc(C)c(Cn2nnc3c(=O)[nH]c(C(=O)NCC4CCCO4)nc32)c1 (configuration not stated)	4	2	28*	4	-3	-1	-1	1
Nc1[nH]n(-c2ccccc2)c(=O)c1N=Nc1ccc2c(c1)OCO2	/	/	27*	6	/	1	57*	44*
O=C(/C=C/c1ccc(F)cc1)NC(=S)Nc1ccccc1C(=O)NC1CCCCC1	4	4	-5	1	1	/	/	/
COc1cc(C(=O)NC(=S)Nc2ccc(N3CCCC3)cc2)cc(OC)c1OC	9	-15	2	10	8	6	/	/
COc1ccccc1/C=C/CN1CCOCC1	1	3	0	4	1	-1	/	/
Cc1c(CCO)c(=O)[nH]n1C(=O)c1ccc(F)cc1	1	-37	1	3	-3	2	/	/
O=C(Nc1ccc(C(=O)N2CCOCC2)cc1)Nc1cccc2ccccc12	6	3	-2	-3	11	-1	/	/
CC(=O)c1cccc(NC(=O)/C=C/c2ccc([N+](=O)[O-])s2)c1	18	81*	101*	7	15	7	106*	100*
COCc1cc(=O)[nH]c(SCC(=O)Nc2ccccc2)n1	4	-11	95*	-4	-6	-7	-4	-2
CC1CC(=O)N(c2ccc(Br)cc2)C(=O)C1	/	/	-5	-1	/	1	/	/
O=C(Cc1cccs1)Nc1nc(-c2cccnc2)cs1	/	/	-1	-6	/	0	/	/
CCCCN1CN(Cc2ccccc2)CNC1=S	4	2	41*	5	-6	-1	1	10
CCCOc1ccc(/C=C/C(=O)O)cc1OC	4	-4	-1	0	-5	-3	/	/
SMILES	MT stabilizer	APP transl inh	Ba/F3 V617F tox	BaF3 tox	L major viab	b-catenin transl	BaF3 tox 2	JAK2V617F confrm
Cn1c2c(c(=O)c3ccccc31)CCC(C)(C)O2	3	-5	-3	-3	-7	1	/	/
CCN1C/C(=C/c2ccc(OC)c(O)c2)C(=O)/C(=C/c2ccc(OC)c(O)c2)C1	55	88*	52*	-5	100*	47	13	98*
Cc1nc2cc(-c3ccccc3)sc2c(=O)n1N	4	26	25*	24	15	1	48*	37*
Cc1nc(-c2cccnc2)sc1C(=O)N/N=C/c1ccccc1Cl	/	/	-4	1	/	-1	/	/
Cc1nn(-c2ccccc2)c(C)c1NC(=O)COc1ccc2ccccc2c1	2	-3	90*	4	-4	1	-5	-5
CC(=O)Oc1ccc(Cl)cc1/C=C/c1cc(OC(C)=O)c2ccccc2n1	2	1	24*	23	-2	-3	30*	48*
CC(C)=C1C2CCC1C1C(=O)N(c3ccc(C)c(C)c3)C(=O)C21 (configuration not stated)	3	-6	-2	0	50	-1	/	/
CCc1nnc(N/N=C/c2ccccc2Cl)n1N	2	6	25*	24	-3	-2	-4	-2
Cc1nc(N=C(N)N)nc2ccccc12	3	-23	34*	20	2	4	29*	51*
C=CCNC(=O)C1CCN(S(=O)(=O)c2ccc(Br)cc2)CC1	5	21	3	9	-6	-2	/	/
CC(C)CCN1CCN(Cc2ccoc2)CC1CCO (configuration not stated)	/	/	-3	3	/	2	/	/
CN(C)S(=O)(=O)c1ccc(-c2csc(N/N=C/c3ccc(O)cc3)n2)cc1	/	/	45*	13	/	1	49*	94*
O=C(NC1C=CS(=O)(=O)C1)c1sc2ccccc2c1Cl (configuration not stated)	8	-11	27*	4	30	3	-4	59*
Oc1ccc(CN2CCC(Cc3ccccc3)CC2)c2cccnc12	3	58*	83*	0	101*	0	84*	98*
CC(C)(C)N(CC#CCC(O)(c1ccccc1)c1ccccc1)CCO	/	/	2	1	/	-1	/	/
COc1ccc(N=Nc2n(C)c3ccccc3[n+]2C)cc1	/	/	26*	22	/	3	35*	22
OC(c1cc(-c2ccc(Cl)cc2)nc2ccccc12)C1CCCCN1 (configuration not stated)	/	/	65*	2	/	36	5	20
O=C1N(c2ccccc2)C[C@@H]2C[C@@H](c3cc4ccccc4o3)N3CCC[C@@]123	4	95*	101*	2	19	4	107*	99*
O=C(C1=NN(c2ccccc2)C2C(=O)N(c3ccccc3Cl)C(=O)C12)c1ccccc1 (configuration not stated)	7	5	0	5	-9	0	/	/
CCN1CCN(c2cc(C)c3cc(NC(=S)N(CC)CC)ccc3n2)CC1	6	15	4	9	7	-1	/	/

Screens from PubChem.
